Assay [1] addresses T1, Pituitary adenylate cyclase-activating polypeptide type I receptor (Homo sapiens, UniProt P41586). The assay is described as follows: Agonist activity at human recombinant PAC1 receptor expressed in CHO cells assessed as PACAP38-induced calcium mobilization at 1 uM by FLIPR assay relative to PACAP38. Format: functional, cell-based. (Calcium assays in cells follow changes in intracellular calcium, usually with a dye or a luminescent sensor.)
Target sequence in this assay (P41586 21-468 limits assumed): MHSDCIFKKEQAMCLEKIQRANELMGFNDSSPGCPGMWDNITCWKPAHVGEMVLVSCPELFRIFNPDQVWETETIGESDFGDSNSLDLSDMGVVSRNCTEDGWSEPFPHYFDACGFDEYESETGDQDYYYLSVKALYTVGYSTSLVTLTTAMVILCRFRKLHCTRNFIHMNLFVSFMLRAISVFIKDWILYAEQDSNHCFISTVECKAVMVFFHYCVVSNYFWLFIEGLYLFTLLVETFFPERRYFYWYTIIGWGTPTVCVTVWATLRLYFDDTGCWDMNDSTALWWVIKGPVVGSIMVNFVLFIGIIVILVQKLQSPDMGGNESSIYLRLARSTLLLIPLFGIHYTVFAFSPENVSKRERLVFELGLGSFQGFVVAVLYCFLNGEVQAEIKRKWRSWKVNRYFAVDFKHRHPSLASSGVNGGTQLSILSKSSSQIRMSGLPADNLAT

The target of assay [2] is T1, Pituitary adenylate cyclase-activating polypeptide type I receptor. The assay is described as follows: Displacement of [125I]Ac-PACAP27 from human recombinant PAC1 receptor expressed in CHO cells by gamma- counter. Format: cell-based.
Target sequence in this assay (P41586 whole entry): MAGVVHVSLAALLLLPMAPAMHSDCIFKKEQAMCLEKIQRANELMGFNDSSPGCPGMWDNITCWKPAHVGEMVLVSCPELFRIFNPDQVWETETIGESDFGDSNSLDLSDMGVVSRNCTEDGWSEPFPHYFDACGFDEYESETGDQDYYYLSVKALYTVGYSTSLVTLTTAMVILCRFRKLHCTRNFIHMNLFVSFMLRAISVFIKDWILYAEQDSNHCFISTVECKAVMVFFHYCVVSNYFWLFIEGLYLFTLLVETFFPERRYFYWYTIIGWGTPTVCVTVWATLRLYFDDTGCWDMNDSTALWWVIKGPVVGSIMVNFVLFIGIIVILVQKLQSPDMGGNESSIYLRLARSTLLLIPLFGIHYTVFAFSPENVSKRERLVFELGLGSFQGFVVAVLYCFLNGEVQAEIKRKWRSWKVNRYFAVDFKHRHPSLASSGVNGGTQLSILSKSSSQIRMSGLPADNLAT
Assay [3] has the same target. The assay is described as follows: Agonist activity at human recombinant PAC1 receptor expressed in CHO cells assessed as PACAP38-induced calcium mobilization at 1 uM by FLIPR assay. The assay is classed as functional, cell-based.
Target sequence in this assay (P41586 whole entry): as above
For assay [4] the target is unchanged. The assay is described as follows: Agonist activity at human recombinant PAC1 receptor expressed in CHO cells assessed as PACAP38-induced calcium mobilization by FLIPR assay relative to PACAP38. Format: functional, cell-based. An outline of the steps:
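CHO cells stably expressing recombinant human PAC1, plated 24 h before assay, loaded with fluo-4 AM for 60 min at 37 °C in the dark, then rinsed into HBSS for 15 min at 37 °C. Peptide was added 18 s into a 150 s read (ex 480/em 525 nm), at final concentrations of 1 × 10-12 to 1 × 10^-5 M. Response was normalised to 1 × 10^-5 M PACAP38 on each plate. EC50 and efficacy came from nonlinear regression; 4-10 independent assays in duplicate.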
Target sequence in this assay (P41586 21-468 limits assumed): as the sequence (P41586 21-468 limits assumed) above

For assay [5] the target is unchanged. The assay is described as follows: Agonist activity at human recombinant PAC1 receptor expressed in CHO cells assessed as PACAP38-induced calcium mobilization by FLIPR assay. Format: functional, cell-based. An outline of the steps:
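CHO cells stably expressing recombinant human PAC1, plated 24 h before assay, loaded with fluo-4 AM for 60 min at 37 °C in the dark, then rinsed into HBSS for 15 min at 37 °C. EC50 and efficacy came from nonlinear regression; 4-10 independent assays in duplicate.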
Target sequence in this assay (P41586 whole entry): as the sequence (P41586 whole entry) above

Active and inactive are the calls of the source. The calls are words filed in the database; no cut-off is given here. Where a SMILES comes first, the peptide text is derived from it. [ ]: non-standard residue; d: D form. ξ: configuration not given here. ξTiq(1-COOH) = O=C(O)C1NCCc2ccccc21; Hyp = O=C(O)[C@@H]1C[C@@H](O)CN1

A word on the Emax: it is the size of the effect at its maximum, as opposed to the concentration needed. Usually IC50 stands for the point on the concentration scale where inhibition reaches its midpoint. For orientation: EC50 means the concentration at which the effect is half-maximal. As for `CC[C@H](C)[C@H](NC(=O)CNC(=O)[C@H](CC(=O)O)NC(=O)[C@H](CO)NC(=O)[C@@H](N)Cc1cnc[nH]1)C(=O)N1CCc2ccccc2C1C(=O)N[C@H](C(=O)N[C@@H](CC(=O)O)C(=O)N[C@@H](CO)C(=O)N[C@@H](Cc1ccc(O)cc1)C(=O)N[C@@H](CO)C(=O)N[C@@H](CCCNC(=N)N)C(=O)N[C@@H](Cc1ccc(O)cc1)C(=O)N[C@@H](CCCNC(=N)N)C(=O)N[C@@H](CCCCN)C(=O)N[C@@H](CCC(N)=O)C(=O)N[C@@H](CCSC)C(=O)N[C@@H](C)C(=O)N[C@H](C(=O)N[C@@H](CCCCN)C(=O)N[C@@H](CCCCN)C(=O)N[C@@H](Cc1ccc(O)cc1)C(=O)N[C@@H](CC(C)C)C(=O)N[C@@H](C)C(=O)N[C@@H](C)C(=O)N[C@H](C(=O)N[C@@H](CC(C)C)C(=O)NCC(=O)N[C@@H](CCCCN)C(=O)N[C@@H](CCCNC(=N)N)C(=O)N[C@@H](Cc1ccc(O)cc1)C(=O)N[C@@H](CCCCN)C(=O)N[C@@H](CCC(N)=O)C(=O)N[C@@H](CCCNC(=N)N)C(=O)N[C@H](C(=O)N[C@@H](CCCCN)C(=O)N[C@@H](CC(N)=O)C(=O)N[C@@H](CCCCN)C(N)=O)C(C)C)C(C)C)C(C)C)[C@@H](C)O` (stereo partly specified) (H-HSDGI[ξTiq(1-COOH)]TDSYSRYRKQMAVKKYLAAVLGKRYKQRVKNK-NH2), in assay [1], the Emax entry was “inactive”. Further, the IC50 in assay [2] turned out to be 1550 nM. Also, the EC50 entry in assay [3] is listed as “Not Active”.

Take `CC[C@H](C)[C@H](NC(=O)CNC(=O)[C@H](CCC(=O)O)NC(=O)[C@H](CO)NC(=O)[C@@H](N)Cc1cnc[nH]1)C(=O)N[C@@H](Cc1ccccc1)C(=O)N[C@H](C(=O)N[C@@H](CC(=O)O)C(=O)N[C@@H](CO)C(=O)N[C@@H](Cc1ccc(O)cc1)C(=O)N[C@@H](CO)C(=O)N[C@@H](CCCNC(=N)N)C(=O)N[C@@H](Cc1ccc(O)cc1)C(=O)N[C@@H](CCCNC(=N)N)C(=O)N[C@@H](CCCCN)C(=O)N[C@@H](CCC(N)=O)C(=O)N[C@@H](CCSC)C(=O)N[C@@H](C)C(=O)N[C@H](C(=O)N[C@@H](CCCCN)C(=O)N[C@@H](CCCCN)C(=O)N[C@@H](Cc1ccc(O)cc1)C(=O)N[C@@H](CC(C)C)C(=O)N[C@@H](C)C(=O)N[C@@H](C)C(=O)N[C@H](C(=O)N[C@@H](CC(C)C)C(N)=O)C(C)C)C(C)C)[C@@H](C)O`: the Emax in assay [4] amounted to 90.5%. Moreover, the EC50 in assay [5] turned out to be 20.6 nM. In addition, the IC50 in assay [2] worked out at 10.6 nM.

For `CC[C@H](C)[C@H](NC(=O)CNC(=O)[C@H](CC(=O)O)NC(=O)[C@H](CO)NC(=O)[C@@H](N)Cc1cnc[nH]1)C(=O)N[C@@H](Cc1cccc2ccccc12)C(=O)N[C@H](C(=O)N[C@@H](CC(=O)O)C(=O)N[C@@H](CO)C(=O)N[C@@H](Cc1ccc(O)cc1)C(=O)N[C@@H](CO)C(=O)N[C@@H](CCCNC(=N)N)C(=O)N[C@@H](Cc1ccc(O)cc1)C(=O)N[C@@H](CCCNC(=N)N)C(=O)N[C@@H](CCCCN)C(=O)N[C@@H](CCC(N)=O)C(=O)N[C@@H](CCSC)C(=O)N[C@@H](C)C(=O)N[C@H](C(=O)N[C@@H](CCCCN)C(=O)N[C@@H](CCCCN)C(=O)N[C@@H](Cc1ccc(O)cc1)C(=O)N[C@@H](CC(C)C)C(=O)N[C@@H](C)C(=O)N[C@@H](C)C(=O)N[C@H](C(=O)N[C@@H](CC(C)C)C(N)=O)C(C)C)C(C)C)[C@@H](C)O`, the Emax in assay [4] amounted to 110%. In addition, the EC50 in assay [5] was determined as 0.7 nM. Also, the IC50 in assay [2] amounted to 6.5 nM.

With `CC[C@H](C)[C@H](NC(=O)CNC(=O)[C@H](CC(=O)O)NC(=O)[C@H](CO)NC(=O)[C@@H](N)Cc1cnc[nH]1)C(=O)N[C@@H](Cc1ccccc1)C(=O)N(C)[C@H](C(=O)N[C@@H](CC(=O)O)C(=O)N[C@@H](CO)C(=O)N[C@@H](Cc1ccc(O)cc1)C(=O)N[C@@H](CO)C(=O)N[C@@H](CCCNC(=N)N)C(=O)N[C@@H](Cc1ccc(O)cc1)C(=O)N[C@@H](CCCNC(=N)N)C(=O)N[C@@H](CCCCN)C(=O)N[C@@H](CCC(N)=O)C(=O)N[C@@H](CCSC)C(=O)N[C@@H](C)C(=O)N[C@H](C(=O)N[C@@H](CCCCN)C(=O)N[C@@H](CCCCN)C(=O)N[C@@H](Cc1ccc(O)cc1)C(=O)N[C@@H](CC(C)C)C(=O)N[C@@H](C)C(=O)N[C@@H](C)C(=O)N[C@H](C(=O)N[C@@H](CC(C)C)C(=O)NCC(=O)N[C@@H](CCCCN)C(=O)N[C@@H](CCCNC(=N)N)C(=O)N[C@@H](Cc1ccc(O)cc1)C(=O)N[C@@H](CCCCN)C(=O)N[C@@H](CCC(N)=O)C(=O)N[C@@H](CCCNC(=N)N)C(=O)N[C@H](C(=O)N[C@@H](CCCCN)C(=O)N[C@@H](CC(N)=O)C(=O)N[C@@H](CCCCN)C(N)=O)C(C)C)C(C)C)C(C)C)[C@@H](C)O`, the Emax in assay [4] worked out at 40%. Further, the EC50 in assay [5] came to 1010 nM. Also, the IC50 in assay [2] was 1010 nM.

As to `CC[C@H](C)[C@H](NC(=O)CNC(=O)[C@H](C)NC(=O)[C@H](CO)NC(=O)[C@@H](N)Cc1cnc[nH]1)C(=O)N[C@@H](Cc1ccccc1)C(=O)N[C@H](C(=O)N[C@@H](CC(=O)O)C(=O)N[C@@H](CO)C(=O)N[C@@H](Cc1ccc(O)cc1)C(=O)N[C@@H](CO)C(=O)N[C@@H](CCCNC(=N)N)C(=O)N[C@@H](Cc1ccc(O)cc1)C(=O)N[C@@H](CCCNC(=N)N)C(=O)N[C@@H](CCCCN)C(=O)N[C@@H](CCC(N)=O)C(=O)N[C@@H](CCSC)C(=O)N[C@@H](C)C(=O)N[C@H](C(=O)N[C@@H](CCCCN)C(=O)N[C@@H](CCCCN)C(=O)N[C@@H](Cc1ccc(O)cc1)C(=O)N[C@@H](CC(C)C)C(=O)N[C@@H](C)C(=O)N[C@@H](C)C(=O)N[C@H](C(=O)N[C@@H](CC(C)C)C(N)=O)C(C)C)C(C)C)[C@@H](C)O`, the Emax in assay [4] worked out at 18.4%. Also, the EC50 in assay [5] was 538 nM. Moreover, the IC50 in assay [2] stood at 602 nM.

For the molecule `CC[C@H](C)[C@H](NC(=O)CNC(=O)[C@H](CC(=O)O)NC(=O)[C@@H]1C[C@@H](O)CN1C(=O)[C@@H](N)Cc1cnc[nH]1)C(=O)N[C@@H](Cc1ccccc1)C(=O)N[C@H](C(=O)N[C@@H](CC(=O)O)C(=O)N[C@@H](CO)C(=O)N[C@@H](Cc1ccc(O)cc1)C(=O)N[C@@H](CO)C(=O)N[C@@H](CCCNC(=N)N)C(=O)N[C@@H](Cc1ccc(O)cc1)C(=O)N[C@@H](CCCNC(=N)N)C(=O)N[C@@H](CCCCN)C(=O)N[C@@H](CCC(N)=O)C(=O)N[C@@H](CCSC)C(=O)N[C@@H](C)C(=O)N[C@H](C(=O)N[C@@H](CCCCN)C(=O)N[C@@H](CCCCN)C(=O)N[C@@H](Cc1ccc(O)cc1)C(=O)N[C@@H](CC(C)C)C(=O)N[C@@H](C)C(=O)N[C@@H](C)C(=O)N[C@H](C(=O)N[C@@H](CC(C)C)C(=O)NCC(=O)N[C@@H](CCCCN)C(=O)N[C@@H](CCCNC(=N)N)C(=O)N[C@@H](Cc1ccc(O)cc1)C(=O)N[C@@H](CCCCN)C(=O)N[C@@H](CCC(N)=O)C(=O)N[C@@H](CCCNC(=N)N)C(=O)N[C@H](C(=O)N[C@@H](CCCCN)C(=O)N[C@@H](CC(N)=O)C(=O)N[C@@H](CCCCN)C(N)=O)C(C)C)C(C)C)C(C)C)[C@@H](C)O` (H-H[Hyp]DGIFTDSYSRYRKQMAVKKYLAAVLGKRYKQRVKNK-NH2), the Emax in assay [4] came to 94%. Moreover, the EC50 in assay [5] is 0.7 nM. Moreover, the IC50 in assay [2] is 8.6 nM.

With `CC[C@H](C)[C@H](NC(=O)CNC(=O)[C@H](CC(=O)O)NC(=O)[C@H](C)NC(=O)[C@@H](N)Cc1cnc[nH]1)C(=O)N[C@@H](Cc1ccccc1)C(=O)N[C@H](C(=O)N[C@@H](CC(=O)O)C(=O)N[C@@H](CO)C(=O)N[C@@H](Cc1ccc(O)cc1)C(=O)N[C@@H](CO)C(=O)N[C@@H](CCCNC(=N)N)C(=O)N[C@@H](Cc1ccc(O)cc1)C(=O)N[C@@H](CCCNC(=N)N)C(=O)N[C@@H](CCCCN)C(=O)N[C@@H](CCC(N)=O)C(=O)N[C@@H](CCSC)C(=O)N[C@@H](C)C(=O)N[C@H](C(=O)N[C@@H](CCCCN)C(=O)N[C@@H](CCCCN)C(=O)N[C@@H](Cc1ccc(O)cc1)C(=O)N[C@@H](CC(C)C)C(=O)N[C@@H](C)C(=O)N[C@@H](C)C(=O)N[C@H](C(=O)N[C@@H](CC(C)C)C(=O)NCC(=O)N[C@@H](CCCCN)C(=O)N[C@@H](CCCNC(=N)N)C(=O)N[C@@H](Cc1ccc(O)cc1)C(=O)N[C@@H](CCCCN)C(=O)N[C@@H](CCC(N)=O)C(=O)N[C@@H](CCCNC(=N)N)C(=O)N[C@H](C(=O)N[C@@H](CCCCN)C(=O)N[C@@H](CC(N)=O)C(=O)N[C@@H](CCCCN)C(N)=O)C(C)C)C(C)C)C(C)C)[C@@H](C)O` (H-HADGIFTDSYSRYRKQMAVKKYLAAVLGKRYKQRVKNK-NH2), the Emax in assay [4] amounted to 105%. Besides, the EC50 in assay [5] was 5.1 nM. Also, the IC50 in assay [2] was 7.9 nM.

For the origin of these results see ChEMBL document CHEMBL1138520, “Molecular and conformational determinants of pituitary adenylate cyclase-activating polypeptide (PACAP) for activation of the PAC1 receptor” (J Med Chem, 2009).
